Laboratory results published in ChEMBL document CHEMBL3525913, “Metabolism-dependent inhibition of CYP3A4 by lapatinib: evidence for formation of a metabolic intermediate complex with a nitroso/oxime metabolite formed via a nitrone intermediate” (Drug Metab Dispos, 2013).

Experiments:
Liver microsome [1] = experiment: Drug metabolism in human liver microsomes assessed as N-(3-chloro-4-(3-fluorobenzyloxy)phenyl)-6-(5-((hydroxy(2 (methylsulfonyl)ethyl)amino)methyl)furan-2-yl)quinazolin-4-amine formation at 50 uM for 30 mins by LC/MS/MS analysis; format: ADME; conditions: 0.5 h
Outline: (§1)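 Lapatinib 50 μM (added in DMSO) incubated 30 min at 37°C in 100 mM potassium phosphate pH 7.4 with HLM 1 mg/mL or recombinant CYP3A4+b5 / CYP3A5+b5 100 pmol/mL. Reaction started with NADPH 1 mM. Protein re-isolated by ultracentrifugation (100,000 x g, 4°C, 60 min), washed (KCl/EDTA), resuspended in phosphate buffer, ±2 mM ferricyanide 10 min 37°C, quenched with acetonitrile, then high-resolution LC/MS profiling.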

Liver microsome [2] = experiment: Drug metabolism in human liver microsomes assessed as 5-(4-(3-chloro-4-(3-fluorobenzyloxy)phenylamino)quinazolin-6-yl)furan-2-carbaldehyde oxime formation at 50 uM for 30 mins by LC/MS/MS analysis; format: ADME; conditions: 0.5 h; outline: as §1
Liver microsome [3] = experiment: Drug metabolism in human liver microsomes assessed as N-((5-(4-(3-chloro-Drug metabolism in human liver microsomes assessed as 5-(4-(3-chloro-4-(3-fluorobenzyloxy)phenylamino)quinazolin-6-yl)furan-2-carbaldehyde formation at 50 uM for 30 mins by LC/MS/MS analysis; format: ADME; conditions: 0.5 h; outline: as §1
Cytochrome P450 3A4 [4] = target: T1, Cytochrome P450 3A4 (Homo sapiens, UniProt P08684); experiment: Activity of recombinant CYP3A4 (unknown origin) assessed as 2-chloro-4-(6-(5-((2-(methylsulfonyl)ethylamino)methyl)furan-2-yl)quinazolin-4-ylamino)phenol formation at 50 uM for 30 mins by LC/MS/MS analysis; format: ADME; conditions: recombinant enzyme, 0.5 h; outline: as §1
Cytochrome P450 3A4 [5] = target: T1, Cytochrome P450 3A4; experiment: Activity of recombinant CYP3A4 (unknown origin) assessed as N-((5-(4-(3-chloro-4-(3-fluorobenzyloxy)phenylamino)quinazolin-6-yl)furan-2-yl)methylene)-2-(methylsulfonyl)ethanamine oxide formation at 50 uM for 30 mins by LC/MS/MS analysis; format: ADME; conditions: recombinant enzyme, 0.5 h; outline: as §1
Cytochrome P450 3A4 [6] = target: T1, Cytochrome P450 3A4; experiment: Activity of recombinant CYP3A4 (unknown origin) assessed as (5-(4-(3-chloro-4-(3-fluorobenzyloxy)phenylamino)quinazolin-6-yl)furan-2-yl)methanol formation at 50 uM for 30 mins by LC/MS/MS analysis; format: ADME; conditions: recombinant enzyme, 0.5 h; outline: as §1
Cytochrome P450 3A4 [7] = target: T1, Cytochrome P450 3A4; experiment: Activity of recombinant CYP3A4 (unknown origin) assessed as N-(3-chloro-4-(3-fluorobenzyloxy)phenyl)-6-(5-((hydroxy(2 (methylsulfonyl)ethyl)amino)methyl)furan-2-yl)quinazolin-4-amine formation at 50 uM for 30 mins by LC/MS/MS analysis; format: ADME; conditions: recombinant enzyme, 0.5 h; outline: as §1
Cytochrome P450 3A4 [8] = target: T1, Cytochrome P450 3A4; experiment: Activity of recombinant CYP3A4 (unknown origin) assessed as 5-(4-(3-chloro-4-(3-fluorobenzyloxy)phenylamino)quinazolin-6-yl)furan-2-carbaldehyde oxime formation at 50 uM for 30 mins by LC/MS/MS analysis; format: ADME; conditions: recombinant enzyme, 0.5 h; outline: as §1
Cytochrome P450 3A4 [9] = target: T1, Cytochrome P450 3A4; experiment: Activity of recombinant CYP3A4 (unknown origin) assessed as 5-(4-(3-chloro-4-(3-fluorobenzyloxy)phenylamino)quinazolin-6-yl)furan-2-carbaldehyde formation at 50 uM for 30 mins by LC/MS/MS analysis; format: ADME; conditions: recombinant enzyme, 0.5 h; outline: as §1
Cytochrome P450 3A5 [10] = target: T2, Cytochrome P450 3A5 (Homo sapiens, UniProt P20815); experiment: Activity of recombinant CYP3A5 (unknown origin) assessed as 2-chloro-4-(6-(5-((2-(methylsulfonyl)ethylamino)methyl)furan-2-yl)quinazolin-4-ylamino)phenol formation at 50 uM for 30 mins by LC/MS/MS analysis; format: ADME; conditions: recombinant enzyme, 0.5 h; outline: as §1
Cytochrome P450 3A5 [11] = target: T2, Cytochrome P450 3A5; experiment: Activity of recombinant CYP3A5 (unknown origin) assessed as 2-chloro-4-(6-(5-(hydroxy(2-(methylsulfonyl)ethylamino)methyl)furan-2-yl)quinazolin-4-ylamino)phenol formation at 50 uM for 30 mins by LC/MS/MS analysis; format: ADME; conditions: recombinant enzyme, 0.5 h; outline: as §1
Cytochrome P450 3A5 [12] = target: T2, Cytochrome P450 3A5; experiment: Activity of recombinant CYP3A5 (unknown origin) assessed as 6-(5-(aminomethyl)furan-2-yl)-N-(3-chloro-4-(3-fluorobenzyloxy)phenyl)quinazolin-4-amine formation at 50 uM for 30 mins by LC/MS/MS analysis; format: ADME; conditions: recombinant enzyme, 0.5 h; outline: as §1
Cytochrome P450 3A5 [13] = target: T2, Cytochrome P450 3A5; experiment: Activity of recombinant CYP3A5 (unknown origin) assessed as N-((5-(4-(3-chloro-4-(3-fluorobenzyloxy)phenylamino)quinazolin-6-yl)furan-2-yl)methylene)-2-(methylsulfonyl)ethanamine oxide formation at 50 uM for 30 mins by LC/MS/MS analysis; format: ADME; conditions: recombinant enzyme, 0.5 h; outline: as §1
Cytochrome P450 3A5 [14] = target: T2, Cytochrome P450 3A5; experiment: Activity of recombinant CYP3A5 (unknown origin) assessed as (5-(4-(3-chloro-4-(3-fluorobenzyloxy)phenylamino)quinazolin-6-yl)furan-2-yl)methanol formation at 50 uM for 30 mins by LC/MS/MS analysis; format: ADME; conditions: recombinant enzyme, 0.5 h; outline: as §1
Cytochrome P450 3A5 [15] = target: T2, Cytochrome P450 3A5; experiment: Activity of recombinant CYP3A5 (unknown origin) assessed as N-(3-chloro-4-(3-fluorobenzyloxy)phenyl)-6-(5-((hydroxy(2 (methylsulfonyl)ethyl)amino)methyl)furan-2-yl)quinazolin-4-amine formation at 50 uM for 30 mins by LC/MS/MS analysis; format: ADME; conditions: recombinant enzyme, 0.5 h; outline: as §1
Cytochrome P450 3A5 [16] = target: T2, Cytochrome P450 3A5; experiment: Activity of recombinant CYP3A5 (unknown origin) assessed as 5-(4-(3-chloro-4-(3-fluorobenzyloxy)phenylamino)quinazolin-6-yl)furan-2-carbaldehyde oxime formation at 50 uM for 30 mins by LC/MS/MS analysis; format: ADME; conditions: recombinant enzyme, 0.5 h; outline: as §1
Cytochrome P450 3A5 [17] = target: T2, Cytochrome P450 3A5; experiment: Activity of recombinant CYP3A5 (unknown origin) assessed as 5-(4-(3-chloro-4-(3-fluorobenzyloxy)phenylamino)quinazolin-6-yl)furan-2-carbaldehyde formation at 50 uM for 30 mins by LC/MS/MS analysis; format: ADME; conditions: recombinant enzyme, 0.5 h; outline: as §1
Cytochrome P450 3A4 [18] = target: T1, Cytochrome P450 3A4; experiment: Activity of recombinant CYP3A4 (unknown origin) assessed as 6-(5-(aminomethyl)furan-2-yl)-N-(3-chloro-4-(3-fluorobenzyloxy)phenyl)quinazolin-4-amine formation at 50 uM for 30 mins by LC/MS/MS analysis; format: ADME; conditions: recombinant enzyme, 0.5 h; outline: as §1
Cytochrome P450 3A4 [19] = target: T1, Cytochrome P450 3A4; experiment: Activity of recombinant CYP3A4 (unknown origin) assessed as 2-chloro-4-(6-(5-(hydroxy(2-(methylsulfonyl)ethylamino)methyl)furan-2-yl)quinazolin-4-ylamino)phenol formation at 50 uM for 30 mins by LC/MS/MS analysis; format: ADME; conditions: recombinant enzyme, 0.5 h; outline: as §1
Liver microsome [20] = experiment: Drug metabolism in human liver microsomes assessed as 2-chloro-4-(6-(5-((2-(methylsulfonyl)ethylamino)methyl)furan-2-yl)quinazolin-4-ylamino)phenol formation at 50 uM for 30 mins by LC/MS/MS analysis; format: ADME; conditions: 0.5 h; outline: as §1
Liver microsome [21] = experiment: Drug metabolism in human liver microsomes assessed as 2-chloro-4-(6-(5-(hydroxy(2-(methylsulfonyl)ethylamino)methyl)furan-2-yl)quinazolin-4-ylamino)phenol formation at 50 uM for 30 mins by LC/MS/MS analysis; format: ADME; conditions: 0.5 h; outline: as §1
Liver microsome [22] = experiment: Drug metabolism in human liver microsomes assessed as 6-(5-(aminomethyl)furan-2-yl)-N-(3-chloro-4-(3-fluorobenzyloxy)phenyl)quinazolin-4-amine formation at 50 uM for 30 mins by LC/MS/MS analysis; format: ADME; conditions: 0.5 h; outline: as §1
Liver microsome [23] = experiment: Drug metabolism in human liver microsomes assessed as N-((5-(4-(3-chloro-4-(3-fluorobenzyloxy)phenylamino)quinazolin-6-yl)furan-2-yl)methylene)-2-(methylsulfonyl)ethanamine oxide formation at 50 uM for 30 mins by LC/MS/MS analysis; format: ADME; conditions: 0.5 h; outline: as §1
Liver microsome [24] = experiment: Drug metabolism in human liver microsomes assessed as (5-(4-(3-chloro-4-(3-fluorobenzyloxy)phenylamino)quinazolin-6-yl)furan-2-yl)methanol formation at 50 uM for 30 mins by LC/MS/MS analysis; format: ADME; conditions: 0.5 h; outline: as §1
CYP3A4 [25] = target: T3, CYP3A4 (Homo sapiens, UniProt P08684); experiment: Inhibition of CYP3A4-mediated midazolam 1-hydroxylation in human liver microsomes at 50 uM; format: ADME; conditions: probe midazolam (1-hydroxylation)
Outline: (§2)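 30 min preincubation with 50 μM test compound (DMSO) and 1 mM NADPH at 37°C in 100 mM potassium phosphate, pH 7.4. Enzyme source was HLM at 1 mg/mL or recombinant CYP3A4 + b5 at 100 pmol/mL. Residual activity assayed with midazolam (30 μM; 5 min; 37°C) at 0.05 mg/mL. 1'-hydroxymidazolam quantified by LC/MS/MS and normalised to solvent controls.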

CYP3A4 [26] = target: T3, CYP3A4; experiment: Inhibition of recombinant CYP3A4 (unknown origin)-mediated midazolam 1-hydroxylation at 50 uM; format: ADME; conditions: recombinant CYP3A4, probe midazolam (1-hydroxylation); outline: as §2
CYP3A5 = CYP3A5 (Homo sapiens, UniProt P20815); experiment: Inhibition of recombinant CYP3A5 (unknown origin)-mediated midazolam 1-hydroxylation at 50 uM; format: ADME; conditions: recombinant CYP3A5, probe midazolam (1-hydroxylation)
Outline: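 Recombinant CYP3A5+b5 (100 pmol/mL) preincubated 30 min at 37°C, pH 7.4, with lapatinib 50 μM and 1 mM NADPH. Solvent controls run alongside. Residual activity measured as midazolam (30 μM, 5 min, 37°C) 1'-hydroxylation by LC/MS/MS at 0.05 mg/mL. Measured directly and after ultracentrifugation (100,000 x g, 60 min) with or without 2 mM ferricyanide (10 min). Normalized to solvent control.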

Cytochrome P450 3A5 [27] = target: T2, Cytochrome P450 3A5; experiment: Inhibition of recombinant CYP3A5 (unknown origin)-mediated midazolam 1-hydroxylation at 50 uM in presence of 2 mM ferricyanide; format: ADME; conditions: recombinant enzyme
Outline: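 Recombinant CYP3A5 + b5 (100 pmol/mL) preincubated 30 min at 37°C with test compound (50 μM) in 100 mM potassium phosphate pH 7.4, started with 1 mM NADPH. Then potassium ferricyanide (2 mM final) for 10 min at 37°C, ultracentrifugation, pellet washed. Residual midazolam (30 μM, 5 min, 37°C) 1'-hydroxylation measured by LC/MS/MS, normalized to solvent controls.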

Liver microsome [28] = experiment: Drug level in human liver microsomes treated with lapatinib at 50 uM by LC/MS/MS analysis; format: ADME; outline: as §1
Cytochrome P450 3A4 [29] = target: T1, Cytochrome P450 3A4; experiment: Activity of recombinant CYP3A4 (unknown origin) assessed as compound formation treated with lapatinib at 50 uM by LC/MS/MS analysis; format: ADME; conditions: recombinant enzyme; outline: as §1
[30] = Retention time of the compound by LC/MS/MS analysis relative to lapatinib; format: physicochemical
Outline: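 Phenyl UPLC column (1.7 μm, 2.1 x 100 mm), 0.1% formic acid in water/acetonitrile, 0.4 mL/min. Gradient: 10% organic for 1 min, to 90% over 13 min, held 0.5 min. Detection by accurate-mass MS. Retention times expressed relative to lapatinib.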

Cytochrome P450 3A5 [31] = target: T2, Cytochrome P450 3A5; experiment: Activity of recombinant CYP3A5 (unknown origin) assessed as compound formation treated with lapatinib at 50 uM by LC/MS/MS analysis; format: ADME; conditions: recombinant enzyme; outline: as §1

T1 sequence (P08684 whole entry): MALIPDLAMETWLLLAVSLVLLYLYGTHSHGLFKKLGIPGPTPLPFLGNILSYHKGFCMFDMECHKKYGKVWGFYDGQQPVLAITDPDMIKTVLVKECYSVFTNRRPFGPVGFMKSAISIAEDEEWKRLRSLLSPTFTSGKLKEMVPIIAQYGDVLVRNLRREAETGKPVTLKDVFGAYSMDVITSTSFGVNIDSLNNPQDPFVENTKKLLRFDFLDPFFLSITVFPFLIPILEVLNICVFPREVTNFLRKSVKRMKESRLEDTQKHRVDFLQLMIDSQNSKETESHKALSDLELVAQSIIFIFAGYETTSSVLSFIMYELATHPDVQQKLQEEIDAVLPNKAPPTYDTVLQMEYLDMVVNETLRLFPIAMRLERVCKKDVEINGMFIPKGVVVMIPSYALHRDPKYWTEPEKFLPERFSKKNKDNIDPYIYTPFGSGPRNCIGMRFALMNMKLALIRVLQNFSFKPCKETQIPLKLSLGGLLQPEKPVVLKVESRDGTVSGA
T2 sequence (P20815 whole entry): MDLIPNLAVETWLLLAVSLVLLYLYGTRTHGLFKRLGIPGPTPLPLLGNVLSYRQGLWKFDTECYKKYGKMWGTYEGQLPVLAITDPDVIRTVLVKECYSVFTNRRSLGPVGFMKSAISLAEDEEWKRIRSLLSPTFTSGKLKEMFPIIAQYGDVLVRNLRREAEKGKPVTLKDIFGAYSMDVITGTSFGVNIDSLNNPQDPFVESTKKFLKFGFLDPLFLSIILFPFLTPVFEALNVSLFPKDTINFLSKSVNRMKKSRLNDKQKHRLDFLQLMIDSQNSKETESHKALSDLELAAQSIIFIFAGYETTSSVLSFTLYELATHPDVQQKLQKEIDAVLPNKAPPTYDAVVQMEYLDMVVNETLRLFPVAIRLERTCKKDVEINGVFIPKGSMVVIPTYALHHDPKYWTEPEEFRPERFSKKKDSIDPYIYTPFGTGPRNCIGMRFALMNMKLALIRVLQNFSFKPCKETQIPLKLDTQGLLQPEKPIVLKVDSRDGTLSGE
T3 sequence (P08684 whole entry): as the sequence (P08684 whole entry) above
Sequence of CYP3A5 (P20815 whole entry): as the sequence (P20815 whole entry) above

## CS(=O)(=O)CCNCc1ccc(-c2ccc3ncnc(Nc4ccc(OCc5cccc(F)c5)c(Cl)c4)c3c2)o1 [LAPATINIB]
Liver microsome [1]
  Drug metabolism: metabolite_detected
Liver microsome [2]
  Drug metabolism: metabolite_detected
Liver microsome [3]
  Drug metabolism: metabolite_detected
Cytochrome P450 3A4 [4]
  Drug metabolism: metabolite_detected
Cytochrome P450 3A4 [5]
  Drug metabolism: metabolite_detected
Cytochrome P450 3A4 [6]
  Drug metabolism: metabolite_detected
Cytochrome P450 3A4 [7]
  Drug metabolism: metabolite_detected
Cytochrome P450 3A4 [8]
  Drug metabolism: metabolite_detected
Cytochrome P450 3A4 [9]
  Drug metabolism: metabolite_detected
Cytochrome P450 3A5 [10]
  Drug metabolism: metabolite_detected
Cytochrome P450 3A5 [11]
  Drug metabolism: metabolite_detected
Cytochrome P450 3A5 [12]
  Drug metabolism: metabolite_detected
Cytochrome P450 3A5 [13]
  Drug metabolism: metabolite_detected
Cytochrome P450 3A5 [14]
  Drug metabolism: metabolite_detected
Cytochrome P450 3A5 [15]
  Drug metabolism: metabolite_detected
Cytochrome P450 3A5 [16]
  Drug metabolism: metabolite_detected
Cytochrome P450 3A5 [17]
  Drug metabolism: metabolite_detected
Cytochrome P450 3A4 [18]
  Drug metabolism: metabolite_detected
Cytochrome P450 3A4 [19]
  Drug metabolism: metabolite_detected
Liver microsome [20]
  Drug metabolism: metabolite_detected
Liver microsome [21]
  Drug metabolism: metabolite_detected
Liver microsome [22]
  Drug metabolism: metabolite_detected
Liver microsome [23]
  Drug metabolism: metabolite_detected
Liver microsome [24]
  Drug metabolism: metabolite_detected
CYP3A4 [25]
  inhibition at 50 µM: 45%
CYP3A4 [26]
  inhibition at 50 µM: 45%
CYP3A5
  inhibition at 50 µM: < 15%
Cytochrome P450 3A5 [27]
  inhibition (INH): Active

## O/N=C/c1ccc(-c2ccc3ncnc(Nc4ccc(OCc5cccc(F)c5)c(Cl)c4)c3c2)o1
Liver microsome [28]
  Drug metabolism: metabolite_detected
Cytochrome P450 3A4 [29]
  Drug metabolism: metabolite_detected
[30]
  Ratio: 1.18
Cytochrome P450 3A5 [31]
  Drug metabolism: metabolite_detected

## CS(=O)(=O)CCNC(O)c1ccc(-c2ccc3ncnc(Nc4ccc(O)c(Cl)c4)c3c2)o1 (stereo unspecified)
Liver microsome [28]
  Drug metabolism: metabolite_detected
Cytochrome P450 3A4 [29]
  Drug metabolism: metabolite_detected
[30]
  Ratio: 0.78
Cytochrome P450 3A5 [31]
  Drug metabolism: metabolite_detected
